ChEMBL document CHEMBL2203103, “Discovery of a novel series of benzimidazole derivatives as diacylglycerol acyltransferase inhibitors” (Bioorg Med Chem Lett, 2012)
Calls of active or inactive are those of the source. No cut-off for these calls is given here.

What was measured:
[1] = molecular target: T1, Diacylglycerol O-acyltransferase 1 (Rattus norvegicus, UniProt Q9ERM3); assay: (§1) Inhibition of DGAT in rat liver microsomes; set-up: species or system Microsome
T1 sequence (Q9ERM3 whole entry): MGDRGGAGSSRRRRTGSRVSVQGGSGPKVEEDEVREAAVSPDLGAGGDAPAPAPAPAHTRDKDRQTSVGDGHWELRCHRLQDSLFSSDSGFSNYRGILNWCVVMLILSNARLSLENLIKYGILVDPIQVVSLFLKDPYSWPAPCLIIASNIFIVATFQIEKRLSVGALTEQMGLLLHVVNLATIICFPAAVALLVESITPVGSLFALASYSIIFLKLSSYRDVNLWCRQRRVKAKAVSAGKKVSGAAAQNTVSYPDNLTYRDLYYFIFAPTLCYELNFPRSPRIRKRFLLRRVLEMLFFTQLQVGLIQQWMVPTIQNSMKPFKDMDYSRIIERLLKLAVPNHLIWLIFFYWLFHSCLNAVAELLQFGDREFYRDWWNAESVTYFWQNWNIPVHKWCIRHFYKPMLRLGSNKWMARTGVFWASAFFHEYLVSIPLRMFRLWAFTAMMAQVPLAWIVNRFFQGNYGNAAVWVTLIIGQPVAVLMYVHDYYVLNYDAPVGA
Outline: (§2)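 DGAT activity was measured in microsomes prepared from rat liver, using a modified version of Coleman's method. IC₅₀ values were determined.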

Mus musculus [2] = species on record: Mus musculus; assay: Antiobesity activity in high fat diet-induced obese mouse assessed as decrease in retroperitoneal fat (reference value: 1.41 +/- 0.29 %); assay type: functional; set-up: scale not given: the % may be the effect or the level left
Outline: (§3)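 In 6-week-old male diet-induced obese mice, HFD-fed and individually housed (23 °C ± 3 °C, 12-h light–dark, food and water ad libitum), total and retroperitoneal fat were weighed after 5 weeks of treatment. Values are given as (tissue weight/body weight) × 100 and compared with normal-diet and untreated HFD groups.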

Mus musculus [3] = species on record: Mus musculus; assay: Antiobesity activity in high fat diet-induced obese mouse assessed as decrease in abdominal and epididymal fat (reference value: 5.34 +/- […]); assay type: functional; set-up: scale not given: the % may be the effect or the level left
Mus musculus [4] = species on record: Mus musculus; assay: Antiobesity activity in high fat diet-induced obese mouse assessed as decrease in total fat (reference value: 6.75 +/- 1.18 %); assay type: functional; set-up: scale not given: the % may be the effect or the level left; outline: as §3
Mus musculus [5] = species on record: Mus musculus; assay: Antidyslipidemic activity in high fat diet-induced obese mouse assessed as increase in blood HDL-cholesterol level (reference value: 17.4 +/- 2.15 mg/dl); assay type: functional
Mus musculus [6] = species on record: Mus musculus; assay: Antiobesity activity in high fat diet-induced obese mouse assessed as inhibition of body weight gain after 5 weeks (reference value: 52.9 +/- 1.20 g); assay type: functional
Mus musculus [7] = species on record: Mus musculus; assay: Antiobesity activity in high fat diet-induced obese mouse assessed as inhibition of body weight gain after 4 weeks (reference value: 49.9 +/- 1.24 g); assay type: functional
Mus musculus [8] = species on record: Mus musculus; assay: Antiobesity activity in high fat diet-induced obese mouse assessed as inhibition of body weight gain after 3 weeks (reference value: 45.9 +/- 2.29 g); assay type: functional
Mus musculus [9] = species on record: Mus musculus; assay: Antiobesity activity in high fat diet-induced obese mouse assessed as inhibition of body weight gain after 2 weeks (reference value: 37.8 +/- 3.55 g); assay type: functional
Mus musculus [10] = species on record: Mus musculus; assay: Antiobesity activity in high fat diet-induced obese mouse assessed as inhibition of body weight gain after 1 week (reference value: 35.2 +/- 1.57 g); assay type: functional
Mus musculus [11] = species on record: Mus musculus; assay: Antidyslipidemic activity in high fat diet-induced obese mouse assessed as decrease in blood LDL-cholesterol level (reference value: 119 +/- 14.3 mg/dl); assay type: functional
Mus musculus [12] = species on record: Mus musculus; assay: Antidyslipidemic activity in high fat diet-induced obese mouse assessed as decrease in total blood triglyceride level (reference value: 120 +/- 11.2 mg/dl); assay type: functional
Mus musculus [13] = species on record: Mus musculus; assay: Antidyslipidemic activity in high fat diet-induced obese mouse assessed as decrease in total blood cholesterol level (reference value: 160 +/- 13.9 mg/dl); assay type: functional
Mus musculus [14] = assay: Antiobesity activity in high fat diet-induced obese mouse assessed as inhibition of body weight gain at 10 mg/kg after 5 weeks (reference value: 52.9 +/- 1.20 g); assay type: functional
Mus musculus [15] = assay: Antiobesity activity in high fat diet-induced obese mouse assessed as inhibition of body weight gain at 10 mg/kg after 4 weeks (reference value: 49.9 +/- 1.24 g); assay type: functional
Mus musculus [16] = assay: Antiobesity activity in high fat diet-induced obese mouse assessed as inhibition of body weight gain at 10 mg/kg after 3 weeks (reference value: 45.9 +/- 2.29 g); assay type: functional
Mus musculus [17] = assay: Antiobesity activity in high fat diet-induced obese mouse assessed as inhibition of body weight gain at 10 mg/kg after 2 weeks (reference value: 37.8 +/- 3.55 g); assay type: functional
Mus musculus [18] = assay: Antiobesity activity in high fat diet-induced obese mouse assessed as inhibition of body weight gain at 10 mg/kg after 1 week (reference value: 35.2 +/- 1.57 g); assay type: functional
HepG2 = assay: Cytotoxicity against human HepG2 cells assessed as cell viability after 48 hrs by MTT assay; assay type: cell-based; conditions: hepg2, 48 h
Outline: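 HepG2 cells were kept in DMEM with 10% heat-inactivated FBS and 1% penicillin–streptomycin at 37 °C in 5% CO₂. Cells were seeded at 2 × 10⁴ per well, exposed to compound for 48 h, and viability was read by MTT as formazan absorbance at 560 nm.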

[19] = molecular target: T2, Diacylglycerol O-acyltransferase 1 (Homo sapiens) (UniProt O75907); assay: Residual DGAT activity in human HepG2 cells using [14C]acetate as substrate assessed as formation of [14C]-triglyceride at 3 uM by chromatographic analysis relative to control
T2 sequence (whole entry): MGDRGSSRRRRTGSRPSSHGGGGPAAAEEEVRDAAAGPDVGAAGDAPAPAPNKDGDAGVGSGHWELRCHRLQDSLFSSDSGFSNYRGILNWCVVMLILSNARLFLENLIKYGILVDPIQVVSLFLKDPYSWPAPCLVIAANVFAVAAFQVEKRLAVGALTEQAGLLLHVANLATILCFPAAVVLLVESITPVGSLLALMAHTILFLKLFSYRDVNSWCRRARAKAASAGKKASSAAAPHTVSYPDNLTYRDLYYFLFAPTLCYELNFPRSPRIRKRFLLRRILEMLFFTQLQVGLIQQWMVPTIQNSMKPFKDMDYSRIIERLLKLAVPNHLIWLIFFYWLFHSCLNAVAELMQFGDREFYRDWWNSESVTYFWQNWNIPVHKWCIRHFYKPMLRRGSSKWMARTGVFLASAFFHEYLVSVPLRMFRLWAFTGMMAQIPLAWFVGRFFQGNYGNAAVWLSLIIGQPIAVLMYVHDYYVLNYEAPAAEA

[20] = molecular target: T2, Diacylglycerol O-acyltransferase 1 (Homo sapiens); assay: Residual DGAT activity in human HepG2 cells using [14C]glycerol as substrate assessed as formation of [14C]-triglyceride at 3 uM by chromatographic analysis relative to control
[21] = molecular target: T2, Diacylglycerol O-acyltransferase 1 (Homo sapiens); assay: Residual DGAT activity in human HepG2 cells using [14C]acetate as substrate assessed as formation of [14C]-triglyceride at 10 uM by chromatographic analysis relative to control
[22] = molecular target: T2, Diacylglycerol O-acyltransferase 1 (Homo sapiens); assay: Residual DGAT activity in human HepG2 cells using [14C]glycerol as substrate assessed as formation of [14C]-triglyceride at 10 uM by chromatographic analysis relative to control
[23] = molecular target: T3, Diacylglycerol O-acyltransferase 1 (Rattus norvegicus) (UniProt Q9ERM3); assay: as §1; conditions: Microsome; outline: as §2
T3 sequence (whole entry): T1 sequence (Q9ERM3 whole entry)

## NC(=O)c1ccc2nc(COc3ccc(C45CC6CC(CC(C6)C4)C5)cc3)[nH]c2c1
[1]
  IC50: > 50 µM

## CCCCCCCCCCC[C@@H](C[C@@H]1OC(=O)[C@H]1CCCCCC)OC(=O)[C@H](CC(C)C)NC=O [ORLISTAT]
Mus musculus [2]
  Activity: 0.75%
Mus musculus [3]
  Activity: 2.45%
Mus musculus [4]
  Activity: 3.2%
Mus musculus [5]
  Activity: 30.3 mg/dL
Mus musculus [6]
  Activity: 41.2 g
Mus musculus [7]
  Activity: 40 g
Mus musculus [8]
  Activity: 39.1 g
Mus musculus [9]
  Activity: 37.4 g
Mus musculus [10]
  Activity: 33.6 g
Mus musculus [11]
  Activity: 20.5 mg/dL
Mus musculus [12]
  Activity: 40.8 mg/dL
Mus musculus [13]
  Activity: 53.8 mg/dL

## O=C(NCc1ccccc1)c1ccc2nc(COc3ccc(C45CC6CC(CC(C6)C4)C5)cc3)[nH]c2c1
[1]
  IC50: > 50 µM

## O=C(NCc1ccco1)c1ccc2[nH]c(COc3ccc(C45CC6CC(CC(C6)C4)C5)cc3)nc2c1
Mus musculus [2]
  Activity: 0.94%
Mus musculus [3]
  Activity: 3.16%
Mus musculus [4]
  Activity: 4.1%
Mus musculus [5]
  Activity: 21.2 mg/dL
Mus musculus [14]
  Activity: 43.2 g
Mus musculus [15]
  Activity: 42.3 g
Mus musculus [16]
  Activity: 40.8 g
Mus musculus [17]
  Activity: 38.9 g
Mus musculus [18]
  Activity: 35.1 g
HepG2
  Activity: > 50 µM
[1]
  IC50: 4.4 µM
Mus musculus [11]
  Activity: 43.6 mg/dL
Mus musculus [12]
  Activity: 41.8 mg/dL
Mus musculus [13]
  Activity: 73.2 mg/dL
[19]
  residual activity: 80.9%
[20]
  residual activity: 69.5%
[21]
  residual activity: 53%
[22]
  residual activity: 45%

## CN(C)C(=O)c1ccc2nc(COc3ccc(C45CC6CC(CC(C6)C4)C5)cc3)[nH]c2c1
[1]
  IC50: > 50 µM

## Cc1ccc(CNC(=O)c2ccc3nc(COc4ccc(C56CC7CC(CC(C7)C5)C6)cc4)[nH]c3c2)o1
[1]
  IC50: 11.4 µM

## O=C(c1ccc2[nH]c(COc3ccc(C45CC6CC(CC(C6)C4)C5)cc3)nc2c1)N1CCCC1
[1]
  IC50: 11.3 µM

## O=C(c1ccc2[nH]c(COc3ccc(C45CC6CC(CC(C6)C4)C5)cc3)nc2c1)N1CCCCC1
[1]
  IC50: 27.5 µM

## Cc1ccoc1CNC(=O)c1ccc2nc(COc3ccc(C45CC6CC(CC(C6)C4)C5)cc3)[nH]c2c1
[1]
  IC50: 25.4 µM

## CC(C)(C)c1ccc(OCc2nc3cc(C(=O)NCc4ccco4)ccc3[nH]2)cc1
[1]
  IC50: 9 µM

## O=C(NC[C@@H]1CCCO1)c1ccc2nc(COc3ccc(C45CC6CC(CC(C6)C4)C5)cc3)[nH]c2c1
[1]
  IC50: 9.5 µM

## O=C(NCc1ccco1)c1ccc2nc(COc3ccc(-c4ccccc4)cc3)[nH]c2c1
[1]
  IC50: > 50 µM

## O=C(O)c1ccc2[nH]c(COc3ccc(C45CC6CC(CC(C6)C4)C5)cc3)nc2c1
[1]
  IC50: > 50 µM

## O=C(NCc1ccco1)c1ccc2nc(COc3ccccc3)[nH]c2c1
[1]
  IC50: > 50 µM

## O=C(NC[C@H]1CCCO1)c1ccc2nc(COc3ccc(C45CC6CC(CC(C6)C4)C5)cc3)[nH]c2c1
[1]
  IC50: 8.7 µM

## O=C(Nc1ccccc1)c1ccc2[nH]c(COc3ccc(C45CC6CC(CC(C6)C4)C5)cc3)nc2c1
[1]
  IC50: > 50 µM

## COC(=O)c1ccc2[nH]c(COc3ccc(C45CC6CC(CC(C6)C4)C5)cc3)nc2c1
[1]
  IC50: 23 µM

## COc1cc(O)c(CC=C(C)C)c(O)c1C(=O)/C=C/c1ccc(O)cc1
[23]
  inhibition: Active

## CC1(C)Oc2ncnc(N)c2N=C1c1ccc([C@H]2CC[C@H](CC(=O)O)CC2)cc1
[1]
  IC50: 3.1 µM

## O=C(NCc1cccs1)c1ccc2[nH]c(COc3ccc(C45CC6CC(CC(C6)C4)C5)cc3)nc2c1
[1]
  IC50: > 50 µM

## CC(C)c1cccc(C(C)C)c1NC(=O)c1ccc2nc(COc3ccc(C45CC6CC(CC(C6)C4)C5)cc3)[nH]c2c1
[1]
  IC50: > 50 µM

## O=C(NCc1ccccn1)c1ccc2[nH]c(COc3ccc(C45CC6CC(CC(C6)C4)C5)cc3)nc2c1
[1]
  IC50: 20 µM

## CC(C)NC(=O)c1ccc2nc(COc3ccc(C45CC6CC(CC(C6)C4)C5)cc3)[nH]c2c1
[1]
  IC50: 20 µM
